# Source: ChEMBL document CHEMBL5661970 (Cancer Res, 2006)
# Calls of active or inactive are those of the source. No cut-off for these calls is given here.
# What was measured:
# [1] = molecular target: Platelet-derived growth factor receptor beta (Homo sapiens, UniProt P09619); test: Inhibition of PDGFR-beta (unknown origin) in presence of ATP
# HUVEC = test: Inhibition of cell migration in VEGF-induced serum-starved human HUVEC cells at 1 nmol/L incubated for 22 hrs by calcein AM staining based fluorescence plate reader analysis relative to control; assay type: functional
# Summary of the method: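 HUVECs starved 5 h in EBM-2 with 0.1% BSA, placed in upper chamber of microchamber plate; lower chamber held 10 ng/mL VEGF, 0.1% FBS, 0.1% BSA. Compound in both chambers. After 22 h, migrated cells stained with 4 μg/mL calcein AM, read at 485/530 nm; 100%/0% set with/without VEGF in 0.1% DMSO; n = 10.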
# [2] = molecular target: Epidermal growth factor receptor (Homo sapiens, UniProt P00533); test: Inhibition of EGFR phosphorylation in serum starved human A-431 cells incubated for 1 hr by immunoblotting analysis; assay type: cell-based
# Sequence of Epidermal growth factor receptor (P00533 whole entry): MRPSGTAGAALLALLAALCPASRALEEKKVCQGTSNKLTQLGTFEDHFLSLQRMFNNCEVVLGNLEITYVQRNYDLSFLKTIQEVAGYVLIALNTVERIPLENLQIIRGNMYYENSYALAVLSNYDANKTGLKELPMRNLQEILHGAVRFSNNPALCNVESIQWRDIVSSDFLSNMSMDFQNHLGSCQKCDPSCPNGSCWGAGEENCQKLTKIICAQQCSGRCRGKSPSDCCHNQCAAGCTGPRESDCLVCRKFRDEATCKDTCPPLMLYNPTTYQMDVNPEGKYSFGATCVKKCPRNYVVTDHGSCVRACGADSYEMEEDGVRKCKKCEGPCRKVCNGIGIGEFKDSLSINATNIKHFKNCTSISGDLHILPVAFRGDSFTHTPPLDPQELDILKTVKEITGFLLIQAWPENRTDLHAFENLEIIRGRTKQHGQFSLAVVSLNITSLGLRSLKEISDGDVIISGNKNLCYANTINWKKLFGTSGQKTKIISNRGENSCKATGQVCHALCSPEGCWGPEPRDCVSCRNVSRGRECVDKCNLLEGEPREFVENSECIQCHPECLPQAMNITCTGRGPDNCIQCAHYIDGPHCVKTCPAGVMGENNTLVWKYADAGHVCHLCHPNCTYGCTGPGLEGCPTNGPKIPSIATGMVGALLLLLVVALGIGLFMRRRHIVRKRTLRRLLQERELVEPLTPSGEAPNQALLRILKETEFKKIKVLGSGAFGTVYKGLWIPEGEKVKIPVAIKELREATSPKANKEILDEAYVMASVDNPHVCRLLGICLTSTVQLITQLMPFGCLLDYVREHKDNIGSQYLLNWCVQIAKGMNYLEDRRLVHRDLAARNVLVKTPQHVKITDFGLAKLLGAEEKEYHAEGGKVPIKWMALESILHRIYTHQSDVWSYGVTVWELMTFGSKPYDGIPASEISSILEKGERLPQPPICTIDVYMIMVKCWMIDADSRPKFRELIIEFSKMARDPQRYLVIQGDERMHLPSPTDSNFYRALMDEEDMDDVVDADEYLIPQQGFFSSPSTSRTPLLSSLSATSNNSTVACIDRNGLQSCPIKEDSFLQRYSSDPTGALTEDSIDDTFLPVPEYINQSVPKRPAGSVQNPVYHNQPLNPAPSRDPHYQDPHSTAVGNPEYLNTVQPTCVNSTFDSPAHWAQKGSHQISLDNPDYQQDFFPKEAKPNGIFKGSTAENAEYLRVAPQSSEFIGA
# Summary of the method: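 Cells starved overnight in basic medium with 0.5% FBS, incubated 1 h with compound or 0.1% DMSO, then stimulated 5 min at 37°C with human recombinant cognate ligand. Receptor immunoprecipitated from lysate and immunoblotted for phosphotyrosine; IC50 by nonlinear regression of percent inhibition, n = 4.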
# ZR-75-1 = test: Antitumor activity against human ZR-75-1 cells xenografted in gamma-irradiation induced RH-rnu/rnu athymic rat assessed as tumor growth inhibition at 1.0 mg/kg, po administered once daily for 2 weeks and measured on day 14 relative to control; assay type: functional; details: ZR-75-1, light or radiation study, 336 h, read-out: TGI
# Calu-6 [3] = test: Antitumor activity against human Calu-6 cells xenografted in RH-rnu/rnu athymic rat assessed as increased pericyte coverage at 0.2 mg/kg, po administered for 14 days by immunofluorescence staining analysis relative to control; assay type: functional; details: time 14 day
# Summary of the method: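 Calu-6 xenografted athymic rats were randomized at 273-275 mm3 and dosed orally for 2 weeks. Paraffin sections were double-stained with anti-CD31 and Cy3-anti-α-smooth muscle actin. Pericyte-associated endothelial cells were counted in six fields per tumor, with six tumors per group and Dunnett's test.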
# [4] = molecular target: Tyrosine-protein kinase JAK2 (Homo sapiens, UniProt O60674); test: Inhibition of Jak2 (unknown origin) in presence of ATP
# Sequence of Tyrosine-protein kinase JAK2 (O60674 whole entry): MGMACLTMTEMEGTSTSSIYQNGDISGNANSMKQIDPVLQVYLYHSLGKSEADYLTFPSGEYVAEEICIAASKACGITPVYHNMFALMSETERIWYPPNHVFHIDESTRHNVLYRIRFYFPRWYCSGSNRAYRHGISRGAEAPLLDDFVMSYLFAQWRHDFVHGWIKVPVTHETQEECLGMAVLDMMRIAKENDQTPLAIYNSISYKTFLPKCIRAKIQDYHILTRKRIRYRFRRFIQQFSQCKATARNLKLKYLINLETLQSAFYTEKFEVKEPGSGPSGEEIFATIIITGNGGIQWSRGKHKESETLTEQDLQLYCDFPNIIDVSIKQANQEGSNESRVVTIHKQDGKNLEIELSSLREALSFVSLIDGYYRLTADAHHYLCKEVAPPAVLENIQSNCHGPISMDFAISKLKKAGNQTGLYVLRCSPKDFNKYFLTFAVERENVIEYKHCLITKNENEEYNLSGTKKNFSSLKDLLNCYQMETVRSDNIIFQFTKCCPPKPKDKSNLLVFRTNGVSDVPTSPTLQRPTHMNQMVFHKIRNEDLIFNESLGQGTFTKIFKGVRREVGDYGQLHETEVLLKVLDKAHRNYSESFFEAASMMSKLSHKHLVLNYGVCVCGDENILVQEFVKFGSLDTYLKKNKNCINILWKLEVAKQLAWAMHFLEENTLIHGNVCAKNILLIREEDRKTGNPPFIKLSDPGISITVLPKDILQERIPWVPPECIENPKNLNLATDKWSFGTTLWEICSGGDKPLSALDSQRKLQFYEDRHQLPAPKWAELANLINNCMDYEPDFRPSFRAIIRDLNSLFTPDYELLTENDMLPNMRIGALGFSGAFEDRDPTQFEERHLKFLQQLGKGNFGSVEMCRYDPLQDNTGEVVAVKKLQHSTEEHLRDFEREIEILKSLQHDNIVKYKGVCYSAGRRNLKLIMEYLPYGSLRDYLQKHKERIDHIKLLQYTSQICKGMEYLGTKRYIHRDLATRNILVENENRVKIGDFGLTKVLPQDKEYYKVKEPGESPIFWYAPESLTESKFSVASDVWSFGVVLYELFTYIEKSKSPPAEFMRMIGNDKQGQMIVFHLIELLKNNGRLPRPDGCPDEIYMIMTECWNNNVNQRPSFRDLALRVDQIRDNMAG
# SK-OV-3 = test: Antitumor activity against human SK-OV-3 cells xenografted in gamma-irradiation induced RH-rnu/rnu athymic rat assessed as tumor growth inhibition at 0.2 mg/kg, po administered once daily for 2 weeks and measured on day 14 relative to control; assay type: functional; details: SK-OV-3, light or radiation study, 336 h, read-out: TGI
# Calu-6 [5] = test: Antitumor activity against human Calu-6 cells xenografted in RH-rnu/rnu athymic rat assessed as larger enclosed median lumen area by the halos in tumor by measuring vessel diameter at 0.2 mg/kg, po administered for 14 days by H33342 dye based fluorescence microscopic analysis; assay type: functional; details: time 14 day
# Summary of the method: (§1)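 Calu-6 tumor-bearing athymic rats, three per group, received oral drug at 0.2 or 1 mg/kg or vehicle on days 0-13. They were killed 1 min after i.v. H33342 at 20 mg/kg on day 13. 10 µm cryosections were cut from five tumor levels at least 200 µm apart and examined under UV epifluorescence. The major axis of fluorescent halos around vessels was measured by image analysis, with a Mann-Whitney test.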
# A549 = test: Antitumor activity against human A549 cells xenografted in F344/N Jcl-rnu athymic rat assessed as tumor regression at 0.2 mg/kg, po relative to control
# [6] = Half life in F344/N JcL-rnu athymic rat at 1 mg/kg, po measured upto 72 hrs by HPLC-MS/MS analysis; assay type: ADME, organism-based; details: in vivo
# Summary of the method: (§2)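 Female F344/N JcL-rnu rats, four per group, single p.o. dose suspended in 0.5% methyl cellulose. Tail-vein blood sampled at set times to 72 h. Serum spiked with internal standard, deproteinated with acetonitrile, analysed by HPLC-MS/MS. Parameters derived by noncompartmental analysis.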
# [7] = Cmax in F344/N JcL-rnu athymic rat at 5 mg/kg, po measured upto 72 hrs by HPLC-MS/MS analysis; assay type: ADME, organism-based; details: in vivo; summary of the method: as §2
# [8] = Half life in F344/N JcL-rnu athymic rat at 5 mg/kg, po measured upto 72 hrs by HPLC-MS/MS analysis; assay type: ADME, organism-based; details: in vivo; summary of the method: as §2
# Calu-6 [9] = test: Antitumor activity against human Calu-6 cells xenografted in RH-rnu/rnu athymic rat assessed as increased ratio of enlarged vessels with >100 uM diameter in tumor at 1 mg/kg, po administered for 14 days by H33342 dye based fluorescence microscopic analysis relative to control; assay type: functional; details: time 14 day; summary of the method: as §1
# Calu-6 [10] = test: Antitumor activity against human Calu-6 cells xenografted in RH-rnu/rnu athymic rat assessed as larger enclosed median lumen area by the halos in tumor by measuring vessel diameter at 1 mg/kg, po administered for 14 days by H33342 dye based fluorescence microscopic analysis; assay type: functional; details: time 14 day; summary of the method: as §1
# Calu-6 [11] = test: Antitumor activity against human Calu-6 cells xenografted in RH-rnu/rnu athymic rat assessed as decrease in capillary permeability in tumor at 1 mg/kg, po measured on day 2 by DCE-MRI analysis relative to control; set-up: scale not given: the % may be the effect or the level left
# Calu-6 [12] = test: Antitumor activity against human Calu-6 cells xenografted in gamma-irradiation induced RH-rnu/rnu athymic rat assessed as tumor growth inhibition at 0.2 mg/kg, po administered once daily for 2 weeks and measured on day 14 relative to control; assay type: functional; details: Calu-6, light or radiation study, 336 h, read-out: TGI
# Summary of the method: (§3)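 Rats were γ-irradiated with 7 Gy whole body, and 24 h later received s.c. tumor cells. Fragments (20-30 mg) from ~1,500 mm3 tumors were then implanted s.c. into irradiated athymic rats. Oral dosing at 0.2 or 1 mg/kg or vehicle ran once daily for 2 weeks from day 0. Tumors were measured with calipers twice weekly (length×width²×0.5). TGI% was taken versus vehicle on day 14 (BxPC-3: day 13), with an unpaired t test on RTV.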
# LoVo = test: Antitumor activity against human LoVo cells xenografted in gamma-irradiation induced RH-rnu/rnu athymic rat assessed as tumor growth inhibition at 0.2 mg/kg, po administered once daily for 2 weeks and measured on day 14 relative to control; assay type: functional; details: light or radiation study, 336 h, read-out: TGI; summary of the method: as §3
# CAKI-1 = test: Antitumor activity against human CAKI-1 cells xenografted in gamma-irradiation induced RH-rnu/rnu athymic rat assessed as tumor growth inhibition at 1.0 mg/kg, po administered once daily for 2 weeks and measured on day 14 relative to control; assay type: functional; details: CAKI-1, light or radiation study, 336 h, read-out: TGI; summary of the method: as §3
# [13] = molecular target: Mitogen-activated protein kinase 3 (Homo sapiens, UniProt P27361); test: Inhibition of ERK1 phosphorylation in EGF-stimulated serum-starved human HUVEC cells by immunoblotting analysis; assay type: cell-based
# Sequence of Mitogen-activated protein kinase 3 (P27361 whole entry): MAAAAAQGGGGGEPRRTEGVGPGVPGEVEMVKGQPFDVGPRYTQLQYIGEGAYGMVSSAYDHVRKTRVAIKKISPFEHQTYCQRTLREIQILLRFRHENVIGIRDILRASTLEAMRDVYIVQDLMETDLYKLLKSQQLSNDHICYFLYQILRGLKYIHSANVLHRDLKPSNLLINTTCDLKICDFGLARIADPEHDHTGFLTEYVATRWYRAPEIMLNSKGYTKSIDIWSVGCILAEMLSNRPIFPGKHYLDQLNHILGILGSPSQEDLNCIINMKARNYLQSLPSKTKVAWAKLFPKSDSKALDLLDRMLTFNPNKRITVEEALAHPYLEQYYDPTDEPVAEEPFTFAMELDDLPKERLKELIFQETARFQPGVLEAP
# [14] = Half life in F344/N JcL-rnu athymic rat at 0.2 mg/kg, po measured upto 72 hrs by HPLC-MS/MS analysis; assay type: ADME, organism-based; details: in vivo; summary of the method: as §2
# Calu-6 [15] = test: Antitumor activity against human Calu-6 cells xenografted in RH-rnu/rnu athymic rat assessed as tumor growth inhibition at 1.0 mg/kg, po administered […] by DCE-MRI analysis; assay type: functional, organism-based
# Summary of the method: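 Calu-6 tumor-bearing athymic rats were randomized at 274-287 mm3 and dosed orally at 0.2 or 1.0 mg/kg or vehicle once daily on days 0-13. Tumor growth was followed by T2-weighted MRI at 1.5 T through day 21.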
# Sequence of Platelet-derived growth factor receptor beta (P09619 whole entry): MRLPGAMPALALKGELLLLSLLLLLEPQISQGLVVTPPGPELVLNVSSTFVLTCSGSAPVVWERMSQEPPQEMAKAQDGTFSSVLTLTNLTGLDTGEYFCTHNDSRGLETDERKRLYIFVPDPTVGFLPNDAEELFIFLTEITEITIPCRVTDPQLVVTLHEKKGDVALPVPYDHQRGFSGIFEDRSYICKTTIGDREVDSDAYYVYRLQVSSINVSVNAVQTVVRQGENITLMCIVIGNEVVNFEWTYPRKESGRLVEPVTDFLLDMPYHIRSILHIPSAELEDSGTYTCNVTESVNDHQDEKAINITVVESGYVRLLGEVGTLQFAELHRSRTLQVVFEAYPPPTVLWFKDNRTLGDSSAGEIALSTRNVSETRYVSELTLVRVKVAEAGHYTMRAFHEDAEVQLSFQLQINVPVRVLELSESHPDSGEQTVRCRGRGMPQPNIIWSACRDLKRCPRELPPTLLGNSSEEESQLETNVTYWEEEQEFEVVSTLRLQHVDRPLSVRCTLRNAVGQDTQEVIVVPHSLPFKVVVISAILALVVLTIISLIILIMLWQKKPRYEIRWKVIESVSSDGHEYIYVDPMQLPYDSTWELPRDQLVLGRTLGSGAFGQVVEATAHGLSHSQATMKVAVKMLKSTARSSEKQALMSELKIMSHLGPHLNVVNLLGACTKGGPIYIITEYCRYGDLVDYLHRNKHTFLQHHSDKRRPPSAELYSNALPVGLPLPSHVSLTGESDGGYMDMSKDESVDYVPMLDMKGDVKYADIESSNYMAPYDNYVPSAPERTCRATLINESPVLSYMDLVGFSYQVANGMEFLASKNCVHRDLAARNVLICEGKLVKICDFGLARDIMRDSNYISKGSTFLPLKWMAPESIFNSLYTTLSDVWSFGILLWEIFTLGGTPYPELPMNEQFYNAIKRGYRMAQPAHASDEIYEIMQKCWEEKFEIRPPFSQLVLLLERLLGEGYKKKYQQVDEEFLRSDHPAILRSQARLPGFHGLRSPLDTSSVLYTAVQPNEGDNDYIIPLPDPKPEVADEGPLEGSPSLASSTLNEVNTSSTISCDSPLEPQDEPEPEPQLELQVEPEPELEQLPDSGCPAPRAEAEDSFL
smiles,measurement,setting,value
COc1cc2nccc(Oc3ccc(NC(=O)Nc4cc(C)on4)c(Cl)c3)c2cc1OC [TIVOZANIB],IC50,[1],49 nM
same,inhibition at 0.001 µM,HUVEC,~40%
same,IC50,[2],Not Determined(Insoluble)
same,inhibition in vivo at 1 mg/kg,ZR-75-1,94.3%
same,Activity,Calu-6 [3],29.6%
same,IC50,[4],> 1000 nM
same,inhibition in vivo at 0.2 mg/kg,SK-OV-3,93.4%
same,Activity,Calu-6 [5],57.9 um
same,tumor regression % at 0.2 mg/kg,A549,2%
same,half-life,[6],8.13 h
same,Cmax,[7],2820 ng/mL
same,half-life,[8],7.94 h
same,Activity,Calu-6 [9],30.3%
same,Activity,Calu-6 [10],65.8 um
same,Activity,Calu-6 [11],55%
same,inhibition in vivo at 0.2 mg/kg,Calu-6 [12],44.1%
same,inhibition in vivo at 0.2 mg/kg,LoVo,60.3%
same,inhibition in vivo at 1 mg/kg,CAKI-1,> 100%
same,inhibition,[13],inactive
same,half-life,[14],7.78 h
same,Activity,Calu-6 [15],Active
